Measured values as given in ChEMBL document CHEMBL1142136, “Contribution of target gene mutations and efflux to decreased susceptibility of Salmonella enterica serovar typhimurium to fluoroquinolones and other antimicrobials” (2007).
Converted amounts (≈) assume the structure as drawn.

Tests used:
Assay type in all cases: functional, Salmonella enterica subsp. enterica serovar Typhimurium
Salmonella typhimurium [1] = assay: Antimicrobial activity against Salmonella enterica serovar Typhimurium CHS14 tolC::Kan with GyrA D87G mutant
How it was run: (§1)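 MICs measured by broth microdilution on the Sensititre automated system and interpreted by CLSI broth microdilution standards. Ciprofloxacin was also tested by agar dilution, widening the range to 0.0075–128 μg/ml. Quality control strains were E. coli ATCC 25922 and 35218, E. faecalis ATCC 29212, S. aureus ATCC 29213 and P. aeruginosa ATCC 27853.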

Salmonella typhimurium [2] = assay: Antimicrobial activity against Salmonella enterica serovar Typhimurium CHS18 tolC::Kan with GyrA S38F mutation; how it was run: as §1
Salmonella typhimurium [3] = assay: Antimicrobial activity against Salmonella enterica serovar Typhimurium S21 acrAB::Kan
How it was run: (§2)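 MICs by automated broth microdilution panels, interpreted to CLSI broth microdilution standards. Ciprofloxacin additionally tested by agar dilution across 0.0075 to 128 μg/ml. Quality control strains: E. coli ATCC 25922 and 35218, Enterococcus faecalis ATCC 29212, S. aureus ATCC 29213, P. aeruginosa ATCC 27853. Test strains are kanamycin-marked deletion mutants of ground-beef isolate S21.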

Salmonella typhimurium [4] = assay: Antimicrobial activity against Salmonella enterica serovar Typhimurium S21-3 with GyrA S83F, ParC S80I mutation; how it was run: as §1
Salmonella typhimurium [5] = assay: Antimicrobial activity against Salmonella enterica serovar Typhimurium CHS38 acrAB::Kan with GyrA D87G mutation; how it was run: as §1
Salmonella typhimurium [6] = assay: Antimicrobial activity against Salmonella enterica serovar Typhimurium S21-2 tolC::Kan with GyrA S83F, ParC S80I mutation; how it was run: as §1
Salmonella typhimurium [7] = assay: Antimicrobial activity against Salmonella enterica serovar Typhimurium CS3 gyrA+ with GyrA S83F, D87N, ParC S80I mutation; how it was run: as §1
Salmonella typhimurium [8] = assay: Antimicrobial activity against Salmonella enterica serovar Typhimurium CHS38 gyrA+ with GyrA D87G mutation; how it was run: as §1
Salmonella typhimurium [9] = assay: Antimicrobial activity against Salmonella enterica serovar Typhimurium S21; how it was run: as §1
Salmonella typhimurium [10] = assay: Antimicrobial activity against Salmonella enterica serovar Typhimurium CHS18 acrAB::Kan with GyrA S38F mutation; how it was run: as §1
Salmonella typhimurium [11] = assay: Antimicrobial activity against Salmonella enterica serovar Typhimurium S21-2 gyrA+ with ParC S80I mutation; how it was run: as §1
Salmonella typhimurium [12] = assay: Antimicrobial activity against Salmonella enterica serovar Typhimurium CS9 tolC::Kan with GyrA S83F, D87N, ParC S80I mutation; how it was run: as §1
Salmonella typhimurium [13] = assay: Antimicrobial activity against Salmonella enterica serovar Typhimurium CS9 gyrA+ with GyrA S83F, D87N, ParC S80I mutation; how it was run: as §1
Salmonella typhimurium [14] = assay: Antimicrobial activity against Salmonella enterica serovar Typhimurium S21-3 acrAB::Kan with GyrA S83F, ParC S80I mutation; how it was run: as §1
Salmonella typhimurium [15] = assay: Antimicrobial activity against Salmonella enterica serovar Typhimurium CHS18 gyrA+ with GyrA S38F mutation; how it was run: as §1
Salmonella typhimurium [16] = assay: Antimicrobial activity against Salmonella enterica serovar Typhimurium S21-2 with GyrA S83F, ParC S80I mutation; how it was run: as §1
Salmonella typhimurium [17] = assay: Antimicrobial activity against Salmonella enterica serovar Typhimurium S21-4 with GyrA S83F, ParC S80I mutation; how it was run: as §1
Salmonella typhimurium [18] = assay: Antimicrobial activity against Salmonella enterica serovar Typhimurium CS3 acrAB::Kan with GyrA S83F, D87N, ParC S80I mutation; how it was run: as §1
Salmonella typhimurium [19] = assay: Antimicrobial activity against Salmonella enterica serovar Typhimurium CS1 acrAB::Kan with GyrA S83F, D87N, ParC S80I mutation; how it was run: as §1
Salmonella typhimurium [20] = assay: Antimicrobial activity against Salmonella enterica serovar Typhimurium S21-4 tolC::Kan with GyrA S83F, ParC S80I mutation; how it was run: as §1
Salmonella typhimurium [21] = assay: Antimicrobial activity against Salmonella enterica serovar Typhimurium S21-1 GyrA S83F mutant; how it was run: as §1
Salmonella typhimurium [22] = assay: Antimicrobial activity against Salmonella enterica serovar Typhimurium GyrA S21-1 acrAB::Kan with GyrA S83F mutation; how it was run: as §1
Salmonella typhimurium [23] = assay: Antimicrobial activity against Salmonella enterica serovar Typhimurium S21-1 tolC::Kan with GyrA S83F mutation; how it was run: as §1
Salmonella typhimurium [24] = assay: Antimicrobial activity against Salmonella enterica serovar Typhimurium S21-3 tolC::Kan with GyrA S83F, ParC S80I mutation; how it was run: as §1
Salmonella typhimurium [25] = assay: Antimicrobial activity against Salmonella enterica serovar Typhimurium CS3 with GyrA S83F, D87N, ParC S80I mutation; how it was run: as §1
Salmonella typhimurium [26] = assay: Antimicrobial activity against Salmonella enterica serovar Typhimurium CS9 with GyrA S83F, D87N, ParC S80I mutation; how it was run: as §1
Salmonella typhimurium [27] = assay: Antimicrobial activity against Salmonella enterica serovar Typhimurium S21-1 gyrA+; how it was run: as §1
Salmonella typhimurium [28] = assay: Antimicrobial activity against Salmonella enterica serovar Typhimurium CHS38 with GyrA D87G mutation; how it was run: as §1
Salmonella typhimurium [29] = assay: Antimicrobial activity against Salmonella enterica serovar Typhimurium S21-4 acrAB::Kan with GyrA S83F, ParC S80I mutation; how it was run: as §1
Salmonella typhimurium [30] = assay: Antimicrobial activity against Salmonella enterica serovar Typhimurium S21-4 gyrA+ with ParC S80I mutation; how it was run: as §1
Salmonella typhimurium [31] = assay: Antimicrobial activity against Salmonella enterica serovar Typhimurium CS9 acrAB::Kan with GyrA S83F, D87N, ParC S80I mutation; how it was run: as §1
Salmonella typhimurium [32] = assay: Antimicrobial activity against Salmonella enterica serovar Typhimurium S21-2 acrAB::Kan with GyrA S83F, ParC S80I mutation; how it was run: as §1
Salmonella typhimurium [33] = assay: Antimicrobial activity against Salmonella enterica serovar Typhimurium CS1 tolC::Kan with GyrA S83F, D87N, ParC S80I mutation; how it was run: as §1
Salmonella typhimurium [34] = assay: Antimicrobial activity against Salmonella enterica serovar Typhimurium CHS38 tolC::Kan with GyrA D87G mutation; how it was run: as §1
Salmonella typhimurium [35] = assay: Antimicrobial activity against Salmonella enterica serovar Typhimurium CHS14 with GyrA D87G mutation; how it was run: as §1
Salmonella typhimurium [36] = assay: Antimicrobial activity against Salmonella enterica serovar Typhimurium S21 gyrA+; how it was run: as §1
Salmonella typhimurium [37] = assay: Antimicrobial activity against Salmonella enterica serovar Typhimurium CHS14 acrAB::Kan with GyrA D87G mutation; how it was run: as §1
Salmonella typhimurium [38] = assay: Antimicrobial activity against Salmonella enterica serovar Typhimurium S21-3 gyrA+ with ParC S80I mutation; how it was run: as §1
Salmonella typhimurium [39] = assay: Antimicrobial activity against Salmonella enterica serovar Typhimurium CS1 gyrA+ with GyrA S83F, D87N, ParC S80I mutation; how it was run: as §1
Salmonella typhimurium [40] = assay: Antimicrobial activity against Salmonella enterica serovar Typhimurium CS3 tolC::Kan with GyrA S83F, D87N, parC S80I mutation; how it was run: as §1
Salmonella typhimurium [41] = assay: Antimicrobial activity against Salmonella enterica serovar Typhimurium S21 tolC::Kan; how it was run: as §2
Salmonella typhimurium [42] = assay: Antimicrobial activity against Salmonella enterica serovar Typhimurium CHS18 with GyrA S38F mutation; how it was run: as §1
Salmonella typhimurium [43] = assay: Antimicrobial activity against Salmonella enterica serovar Typhimurium CHS14 gyrA+ with GyrA D87G mutation; how it was run: as §1
Salmonella typhimurium [44] = assay: Antimicrobial activity against Salmonella enterica serovar Typhimurium CS1 with GyrA S83F, D87N, ParC S80I mutation; how it was run: as §1

## CO[C@@]1(NC(=O)Cc2cccs2)C(=O)N2C(C(=O)O)=C(COC(N)=O)CS[C@@H]21 [CEFOXITIN]
Salmonella typhimurium [1]
  MIC: 1 µg/mL (≈ 2.34 µM)
Salmonella typhimurium [2]
  MIC: 1 µg/mL (≈ 2.34 µM)
Salmonella typhimurium [3]
  MIC: 1 µg/mL (≈ 2.34 µM)
Salmonella typhimurium [4]
  MIC: > 16 µg/mL
Salmonella typhimurium [5]
  MIC: 0.5 µg/mL (≈ 1.17 µM)
Salmonella typhimurium [6]
  MIC: 2 µg/mL (≈ 4.68 µM)
Salmonella typhimurium [7]
  MIC: 2 µg/mL (≈ 4.68 µM)
Salmonella typhimurium [8]
  MIC: 4 µg/mL (≈ 9.36 µM)
Salmonella typhimurium [9]
  MIC: 4 µg/mL (≈ 9.36 µM)
Salmonella typhimurium [10]
  MIC: 1 µg/mL (≈ 2.34 µM)
Salmonella typhimurium [11]
  MIC: > 16 µg/mL
Salmonella typhimurium [12]
  MIC: 1 µg/mL (≈ 2.34 µM)
Salmonella typhimurium [13]
  MIC: 2 µg/mL (≈ 4.68 µM)
Salmonella typhimurium [14]
  MIC: 1 µg/mL (≈ 2.34 µM)
Salmonella typhimurium [15]
  MIC: 2 µg/mL (≈ 4.68 µM)
Salmonella typhimurium [16]
  MIC: > 16 µg/mL
Salmonella typhimurium [17]
  MIC: > 16 µg/mL
Salmonella typhimurium [18]
  MIC: 1 µg/mL (≈ 2.34 µM)
Salmonella typhimurium [19]
  MIC: 1 µg/mL (≈ 2.34 µM)
Salmonella typhimurium [20]
  MIC: 2 µg/mL (≈ 4.68 µM)
Salmonella typhimurium [21]
  MIC: 2 µg/mL (≈ 4.68 µM)
Salmonella typhimurium [22]
  MIC: 1 µg/mL (≈ 2.34 µM)
Salmonella typhimurium [23]
  MIC: 1 µg/mL (≈ 2.34 µM)
Salmonella typhimurium [24]
  MIC: 1 µg/mL (≈ 2.34 µM)
Salmonella typhimurium [25]
  MIC: 1 µg/mL (≈ 2.34 µM)
Salmonella typhimurium [26]
  MIC: 1 µg/mL (≈ 2.34 µM)
Salmonella typhimurium [27]
  MIC: 2 µg/mL (≈ 4.68 µM)
Salmonella typhimurium [28]
  MIC: 4 µg/mL (≈ 9.36 µM)
Salmonella typhimurium [29]
  MIC: 1 µg/mL (≈ 2.34 µM)
Salmonella typhimurium [30]
  MIC: > 16 µg/mL
Salmonella typhimurium [31]
  MIC: 1 µg/mL (≈ 2.34 µM)
Salmonella typhimurium [32]
  MIC: 2 µg/mL (≈ 4.68 µM)
Salmonella typhimurium [33]
  MIC: 1 µg/mL (≈ 2.34 µM)
Salmonella typhimurium [34]
  MIC: 0.5 µg/mL (≈ 1.17 µM)
Salmonella typhimurium [35]
  MIC: 4 µg/mL (≈ 9.36 µM)
Salmonella typhimurium [36]
  MIC: 4 µg/mL (≈ 9.36 µM)
Salmonella typhimurium [37]
  MIC: 1 µg/mL (≈ 2.34 µM)
Salmonella typhimurium [38]
  MIC: > 16 µg/mL
Salmonella typhimurium [39]
  MIC: 2 µg/mL (≈ 4.68 µM)
Salmonella typhimurium [40]
  MIC: 1 µg/mL (≈ 2.34 µM)
Salmonella typhimurium [41]
  MIC: 1 µg/mL (≈ 2.34 µM)
Salmonella typhimurium [42]
  MIC: 2 µg/mL (≈ 4.68 µM)
Salmonella typhimurium [43]
  MIC: 2 µg/mL (≈ 4.68 µM)
Salmonella typhimurium [44]
  MIC: 1 µg/mL (≈ 2.34 µM)
